# Source: PubChem (several laboratories)
# This is a sample that favours compounds with a hit; in the whole collection about 2.6% have one here.
# SENP6 block = inhibitors of human SENP6 protease | Q9GZR1 | Recombinant SENP6 catalytic domain, aminoluciferin luminescence | inhibition, % at 10 µM | 1.8% of 330,000 active | AID 2599;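 active means inhibition above about 50% at the single tested dose, limit read from the data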
# SENP1 FRET inh = blocks the human SENP1 SUMO protease catalytic domain; recombinant SENP1 catalytic domain, CyPet-SUMO1-YPet FRET cleavage; inhibition, % at 10 µM; 0.21% of 360,000 active; AID 624204;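 active means inhibition at least 30% at 10 µM, raw YFP signal under a set limit, fluorescence ratio 0.5 to 1.5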
# Target sequence (Q9P0U3 419-644 limits assumed): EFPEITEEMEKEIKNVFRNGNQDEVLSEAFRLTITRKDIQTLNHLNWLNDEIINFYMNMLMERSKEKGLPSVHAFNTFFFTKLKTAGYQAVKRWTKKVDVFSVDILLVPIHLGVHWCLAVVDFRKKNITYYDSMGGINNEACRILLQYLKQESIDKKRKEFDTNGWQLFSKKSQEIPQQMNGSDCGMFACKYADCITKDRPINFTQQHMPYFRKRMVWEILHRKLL
#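 Compound: 10 µM single point, 0.5% DMSO; Test system: hSENP1 catalytic domain, recombinant; Timing: 50 min reaction at room temperature; Technique: FRET, CFP and YFP emission; Control set: no-enzyme wells low, DMSO-plus-enzyme wells high control.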
# SENP8 block-1 = SENP8 protease inhibition; Q96LD8; purified SENP8, Z-RLRGG-aminoluciferin cleavage, luminescence; inhibition, % at 10 µM; 1.2% of 330,000 active; AID 2540; in the data active means inhibition above about 50%
# Target sequence (Q96LD8 whole entry, looked up): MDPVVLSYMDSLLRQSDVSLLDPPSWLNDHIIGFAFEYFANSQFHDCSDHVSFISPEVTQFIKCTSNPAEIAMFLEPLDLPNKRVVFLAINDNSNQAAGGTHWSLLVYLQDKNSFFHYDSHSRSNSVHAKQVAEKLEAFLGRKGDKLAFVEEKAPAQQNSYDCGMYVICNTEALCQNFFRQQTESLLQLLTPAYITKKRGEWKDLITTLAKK
# SENP7 block = SENP7 protease inhibition; Q9BQF6; recombinant SENP7, Z-RLRGG-aminoluciferin luminescence, 40 min; inhibition, % at 5 µM; 1.5% of 330,000 active; AID 434973;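 active means inhibition above about 50% at the single test dose, limit read from the data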
# SENP8 block-2 = blocks human SENP8 cleavage of Nedd8 substrate | Q96LD8 | recombinant SENP8, Nedd8 substrate fluorescence | inhibition, % at 20 µM | 0.64% of 360,000 active; in the data active means inhibition mostly above about 40%, no sharp cut-off; inactive means mostly below about 27%
# Platelet DG rel = modulates dense granule release in human platelets; human platelet-rich plasma, SFLLRN dense granule ATP release, luminescence; 0.22% of 300,000 active; inhibition, %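 (compounds screened at 7.5 µM in platelet-rich plasma)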;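 active means mean replicate score, as percent of positive control, at or above 50; inconclusive means mean below 50 but at least one replicate at or above 50; inactive means mean and every replicate below 50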
# SENP8 conf = confirmation of human SENP8 protease inhibitors. 40% of 6,200 active. Recombinant SENP8, Z-RLRGG-aminoluciferin luminescence, 60 min. shares compounds with SENP7 block. inhibition, % at 12.5 µM;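 active means mean inhibition across replicates above about 50%, limit read from the data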
# SENP6 conf = confirmation of human SENP6 protease inhibitors; shares compounds with SENP7 block; recombinant SENP6, Z-RLRGG-aminoluciferin luminescence; inhibition, % at 12.5 µM; 58% of 6,200 active; AID 488915
# SENP7 confirm = confirmation of human SENP7 protease inhibitors. shares compounds with SENP7 block. recombinant SENP7, Z-RLRGG-aminoluciferin luminescence, 40 min. inhibition, % at 12.5 µM. 69% of 6,200 active. AID 488917
# Casp3 select = selectivity test for SENP inhibitors: human caspase-3 inhibition; shares compounds with SENP7 block; purified caspase-3, Z-DEVD-aminoluciferin luminescence, 60 min; inhibition, % at 12.5 µM; 60% of 6,200 active; AID 488918;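 active means mean inhibition above about 50%, limit read from the data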
# Target sequence (P42574 28-227 limits assumed): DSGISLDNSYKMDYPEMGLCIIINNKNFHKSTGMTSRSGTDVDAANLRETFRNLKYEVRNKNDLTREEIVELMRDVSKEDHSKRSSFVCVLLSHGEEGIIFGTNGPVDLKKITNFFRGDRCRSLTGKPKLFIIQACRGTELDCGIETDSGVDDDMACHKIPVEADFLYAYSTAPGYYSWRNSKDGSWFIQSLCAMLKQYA
# Luc interf = luminescence interference (SENP counter-screen); shares compounds with SENP7 block; Pre-incubated SENP8/Z-RLRGG-aminoluciferin, luciferase luminescence interference; inhibition, % at 12.5 µM; 39% of 6,200 active;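 active means mean inhibition above about 50% when retested at one dose, limit read from the data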
# Hits are given with their value; . = inactive; ? = inconclusive; / = not tested or not shown.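 How the source made its calls, unless noted: active means mean inhibition above about 50% in the one-dose retest (limit read from the data); inactive means the rest.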
SMILES,SENP6 block,SENP1 FRET inh,SENP8 block-1,SENP7 block,SENP8 block-2,Platelet DG rel,SENP8 conf,SENP6 conf,SENP7 confirm,Casp3 select,Luc interf
CCS(=O)(=O)c1ccc2oc(Nc3ccccc3C)nc2c1,80.8,.,69.4,78.8,.,.,82.2,80.8,97.0,91.6,84.1
Brc1cc2c(cc1/C=N/Nc1nc3ccccc3s1)OCO2,.,.,.,.,.,.,/,/,/,/,/
O=C1c2ccccc2-c2cccc(C(=O)N3CCCCC3)c21,.,.,.,.,.,.,/,/,/,/,/
CC(C)c1ccc(/C=C/C(=O)Nc2nncs2)cc1,84,.,73,90,.,.,.,54,82,63,.
Cc1ccccc1NC(=O)c1ccc2c(c1)C(=O)N(CC(C)C)C2=O,.,.,.,.,.,.,/,/,/,/,/
O=C(O)c1ccc(/C=C2/SC(=S)N(Cc3ccccc3)C2=O)cc1,/,.,/,/,.,.,/,/,/,/,/
CC(C)c1cc(C(=O)Nc2cccc(Cl)c2)no1,89,.,89,91,.,.,94,96,102,92,88
O=C1C=C(Nc2ccc(O)cc2)C(=O)c2ccccc21,97,.,96,96,.,74,64,98,103,97,53
O=C(N/N=C/c1ccncc1)c1cccc(S(=O)(=O)N2CCCC2)c1,.,.,.,.,.,/,/,/,/,/,/
O=C1/C(=C/c2ccc([N+](=O)[O-])cc2)CCc2ccccc21,95,/,90,98,/,50,.,81,.,.,.
NS(=O)(=O)c1ccc(CNC(=O)c2ccc3c(=O)n4c(nc3c2)CCC4)cc1,.,.,.,.,.,.,/,/,/,/,/
O=C(NCc1cccnc1)c1ccc(-c2cccc(Cl)c2Cl)o1,.,.,.,91,.,.,.,.,.,.,.
Clc1ccc(-c2ccc(C=Nc3ccc(N4CCOCC4)cc3)o2)cc1,.,.,.,.,.,.,/,/,/,/,/
Cc1nc(N)nc(N)c1-c1ccc([N+](=O)[O-])cc1,/,.,/,/,.,/,/,/,/,/,/
O/N=C/c1ccccc1OCc1ccccc1F,.,.,.,.,.,.,/,/,/,/,/
C[n+]1ccc2[nH]c3ccccc3c2c1,/,.,/,/,.,/,/,/,/,/,/
COc1ccc(/C=C2\CCC(C3CCCC3)C2=O)cc1 (stereo unspecified),54,.,77,90,.,.,.,.,.,69,.
Cc1cccc(NC(=O)CN2C(=O)S/C(=C\c3ccc(O)c([N+](=O)[O-])c3)C2=O)c1,51,.,.,.,.,.,.,.,.,.,.
O=C(N/N=C/c1ccc([N+](=O)[O-])s1)c1ccncc1,58,.,.,.,.,.,.,.,.,.,.
COC(=O)c1ccc(NC(=O)Nc2ccc(F)c(Cl)c2)cc1,.,.,.,58,.,.,.,.,84,.,.
CNC(=O)C[C@H]1C(=O)N(Cc2ccccc2)C[C@@H]1Cc1ccccc1,/,.,/,/,.,/,/,/,/,/,/
Cc1nc(NC(=O)c2ccccc2)sc1C,90,.,78,92,.,.,90,91,100,95,89
COC(=O)c1ccccc1N/C=C/C(=O)c1ccc(Br)cc1,66.0,.,.,52.7,.,.,.,.,.,.,.
Cc1ccc(C(=O)C[n+]2ccccc2)cc1,.,.,.,.,.,.,/,/,/,/,/
CN=C1S/C(=C\c2ccc(Cl)cc2)C(=O)N1C,.,.,.,.,.,.,/,/,/,/,/
SMILES,SENP6 block,SENP1 FRET inh,SENP8 block-1,SENP7 block,SENP8 block-2,Platelet DG rel,SENP8 conf,SENP6 conf,SENP7 confirm,Casp3 select,Luc interf
CCOc1cc(-c2noc(-c3cccnc3)n2)ccc1OC,.,.,.,.,.,.,/,/,/,/,/
Cc1cccc(NS(=O)(=O)c2ccc(C(=O)NCCCN3CCCC3=O)cc2)c1C,.,.,.,.,.,.,/,/,/,/,/
Cc1ccc(/C=C/C(=O)c2ccc(N3CCOCC3)cc2)s1,80.6,.,67.7,.,.,.,.,.,.,.,.
Cc1cc(-c2nc3ccccc3[nH]2)ccc1N,50,.,70,91,.,.,87,86,99,93,87
C#CCN1CCc2onc(-c3ccc(Br)cc3)c2C1=O,/,.,/,/,.,/,/,/,/,/,/
COC(=O)c1ccc(OCC(O)CNCC(c2ccc(OC)cc2)N(C)C)c(OC)c1 (stereo unspecified),.,.,.,.,.,.,/,/,/,/,/
Cc1ccc(C(=O)O/N=C(\N)c2nonc2N)cc1,98,.,97,101,.,.,98,98,101,97,97
Cc1ccc(-c2nc(N/N=C/c3cccnc3)c3ccccc3n2)cc1,88,.,87,90,.,64,.,77,76,84,.
CCOC(=O)C1=CNS(=O)(=O)NC1c1ccc(C(F)(F)F)cc1 (stereo unspecified),/,.,/,.,.,/,/,/,/,/,/
Cc1ccccc1NC(=O)c1onc2c1CCCC2,82.9,.,65.7,54.6,.,.,.,62.8,90.2,84.7,72.4
CCCNC(=O)C1(C)CCCN(C(=O)c2c(C)noc2C)C1 (stereo unspecified),/,.,/,/,.,/,/,/,/,/,/
CC(C)Cc1cc(C(=O)Nc2ccc3c(c2)OCO3)no1,66,.,.,53,.,.,.,.,80,60,.
CCC(=O)OCCNc1cc(Sc2nc3ccccc3s2)c2nonc2c1[N+](=O)[O-],72,.,.,.,60,.,.,.,.,.,.
CCc1nc2ccc(C(=O)Nc3cccc(C(C)=O)c3)cc2nc1CC,.,.,.,.,.,.,/,/,/,/,/
COc1ccc(/C=C2\CCC(C3CCCC3)C2=O)c(OC)c1 (stereo unspecified),.,.,.,.,.,.,/,/,/,/,/
Fc1ccc(-c2csc(Nc3ccccn3)n2)c(F)c1,87,.,87,86,.,.,72,87,99,68,.
CCCCn1c(NC(=O)c2ccc(Br)o2)c(S(=O)(=O)c2ccccc2)c2nc3ccccc3nc21,86.5,.,86.5,.,.,.,.,.,.,.,.
Cc1cc(/C=N/NC(=O)c2cccc([N+](=O)[O-])c2)c(C)n1-c1ccc(Cl)cc1Cl,.,.,.,.,52,.,/,/,/,/,/
COc1cccc(NC(=O)c2ccc(NC(=O)C(C)(C)C)cc2)c1,73,.,.,72,.,.,71,66,86,82,70
COc1cc(NCc2ccccc2O)c2ncccc2c1,.,.,.,.,.,.,/,/,/,/,/
CN1CCC(N2CCN(C3CN(Cc4cn(Cc5cccc(C(F)(F)F)c5)nn4)S(=O)(=O)C3)CC2)CC1 (stereo unspecified),/,.,/,/,.,/,/,/,/,/,/
